Data as given in paper PMC4304654 (Bioorganic & medicinal chemistry, 2012).
In brackets after ≈: the same amount, converted by molar mass.

Key:
[1] = target: T1, K18 tau fragment (amino acids 244–369) bearing the P301L mutation (K18PL) (Homo sapiens, UniProt P10636, P618L); assay: Heparin-induced K18PL tau fibrillization, thioflavin-T; type: biochemical
Outline: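 Heparin-induced fibrillization of the P301L K18 tau fragment (residues 244–369) in sodium acetate buffer, with test compound at a range of concentrations, each in triplicate. Read-out is thioflavin-T fluorescence of cross-beta fibrils. IC50 comes from a sigmoidal fit of the concentration-response, from one curve fit or the mean of 2 or more separate analyses. Maximal % inhibition is also reported.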

[2] = Aqueous solubility in the sodium acetate buffer of the fibrillization assay; type: physicochemical
[3] = Brain and plasma levels 1 h after i.p. administration of 5 mg/kg; type: in vivo, B6C3F1 mice; conditions: mice
Outline: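 Mice got a single i.p. 5 mg/kg dose of test compound and were sacrificed 1 h later. Perfused brain hemispheres were sonicated in 10 mM ammonium acetate, pH 5.7 (50% w/v). Plasma came from EDTA-treated blood spun 10 min at 4500g, 4 °C. Samples were acetonitrile-precipitated and spun at 15000g. Supernatants went to LC-MS/MS (MRM, C18, 35 °C) and were quantified against matrix-matched linear standard curves.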

[4] = target: T1, K18 tau fragment (amino acids 244–369) bearing the P301L mutation (K18PL); conditions: 50 μM compound concentration; previously reported data ref 7; cited from earlier work
[5] = sodium acetate fibrillization assay buffer; previously reported data ref 7; cited from earlier work
[6] = Unbound fraction in plasma by rapid equilibrium dialysis; type: in vitro ADME; conditions: mouse, pH 7.4

T1 sequence (P10636 561-686 P618L): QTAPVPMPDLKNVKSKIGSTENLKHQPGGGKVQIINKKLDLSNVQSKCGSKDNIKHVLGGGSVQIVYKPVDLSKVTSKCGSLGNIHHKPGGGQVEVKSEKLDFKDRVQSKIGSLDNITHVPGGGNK

Compound | solubility [2] | also measured
Cc1n[nH]c(=O)c2c(N)scc12 [Compound 55, 7-Amino-4-methylthieno[3,4-d]pyridazin-1(2H)-one] | > 200 µM | Inhibition in the K18PL fibrillization assay [1]: near full inhibition; Plasma levels 1 h after dosing ([3]; 5 mg/kg i.p.): low plasma levels; Brain level ([3]; 1 h after 5 mg/kg i.p.): BLD ^d; Plasma level ([3]; 1 h after 5 mg/kg i.p.): BLD ^d
CCOC(=O)c1nn(-c2ccc(Cl)cc2)c(=O)c2c(N)sc(Cl)c12 [Compound 67, Ethyl 5-amino-7-chloro-3-(4-chlorophenyl)-4-oxo-3,4-dihydrothieno[3,4-d]pyridazine-1-carboxylate] | 32 µM (≈ 12.3 µg/mL) | Inhibition in the K18PL fibrillization assay [1]: near full inhibition
CCOC(=O)c1nn(-c2ccc(Cl)cc2)c(=O)c2c(N)scc12 [Compound 29, Ethyl 5-amino-3-(4-chlorophenyl)-4-oxo-3,4-dihydrothieno-[3,4-d]pyridazine-1-carboxylate] |  | K18PL centrifugation assay % Soluble [4]: 47%; Solubility in assay buffer, upper solubility limit [5]: 13 µM (≈ 4.55 µg/mL)
Nc1scc2c(C(=O)NCC(F)(F)F)nn(-c3ccc(F)cc3)c(=O)c12 [Compound 44, 5-Amino-3-(4-fluorophenyl)-4-oxo-N-(2,2,2-trifluoroethyl)-3,4-dihydrothieno[3,4-d]pyridazine-1-carboxamide] | > 200 µM | fraction unbound at 5 h, 1 μM [6]: 0.022 ± 0.002; B/P (total), brain-to-plasma ratio ([3]; 1 h after 5 mg/kg i.p.): unity
Cc1nn(Cc2ccccc2)c(=O)c2c(N)scc12 [Compound 62, 7-Amino-2-benzyl-4-methylthieno[3,4-d]pyridazin-1(2H)-one] | 80 µM (≈ 21.7 µg/mL) | fraction unbound at 5 h, 1 μM [6]: 0.04 ± 0.01
Cc1nn(C)c(=O)c2c(N)scc12 [Compound 56, 7-Amino-2,4-dimethylthieno[3,4-d]pyridazin-1(2H)-one] | > 200 µM | Inhibition in the K18PL fibrillization assay [1]: near full inhibition; Brain level ([3]; 1 h after 5 mg/kg i.p.): BLD ^d
CC(C)NC(=O)c1nn(-c2ccc(F)cc2)c(=O)c2c(N)scc12 [Compound 42, 5-Amino-3-(4-fluorophenyl)-N-isopropyl-4-oxo-3,4-dihydrothieno[3,4-d]pyridazine-1-carboxamide] | > 200 µM | fraction unbound at 5 h, 1 μM [6]: 0.057 ± 0.005; B/P (total), brain-to-plasma ratio ([3]; 1 h after 5 mg/kg i.p.): unity
Nc1scc2c(C(=O)O)nn(-c3ccc(Cl)cc3)c(=O)c12 [Compound 37, 5-Amino-3-(4-chlorophenyl)-4-oxo-3,4-dihydrothieno[3,4-d]pyridazine-1-carboxylic acid] |  | K18PL centrifugation assay % Soluble [4]: 74%; Solubility in assay buffer, upper solubility limit [5]: >200 µM
O=C(O)c1nn(-c2ccc(F)cc2)c(=O)c2c1CSC2=O [Compound 70, 3-(4-Fluorophenyl)-4,5-dioxo-3,4,5,7-tetrahydrothieno[3,4-d]pyridazine-1-carboxylic acid] | > 200 µM | Inhibition in the K18PL fibrillization assay [1]: near full inhibition
CCOC(=O)c1nn(-c2cccc(Cl)c2)c(=O)c2c(N)scc12 [Compound 28, Ethyl 5-amino-3-(3-chlorophenyl)-4-oxo-3,4-dihydrothieno-[3,4-d]pyridazine-1-carboxylate] | 32 µM (≈ 11.2 µg/mL) | 
CCOC(=O)c1nn(-c2ccc(O)cc2)c(=O)c2c(N)scc12 [Compound 32, Ethyl 5-amino-3-(4-hydroxyphenyl)-4-oxo-3,4-dihydrothieno[3,4-d]pyridazine-1-carboxylate] | 12.8 µM (≈ 4.24 µg/mL) | 
Cc1nn(-c2cccnc2)c(=O)c2c(N)scc12 [Compound 61, 7-Amino-4-methyl-2-(pyridin-3-yl)thieno[3,4-d]pyridazin-1(2H)-one] | > 200 µM | 
CCOC(=O)c1nn(-c2ccc(Cl)cc2)c(=O)c2c(N)sc(Br)c12 [Compound 68, Ethyl 5-amino-7-bromo-3-(4-chlorophenyl)-4-oxo-3,4-dihydrothieno[3,4-d]pyridazine-1-carboxylate] | 12.8 µM (≈ 5.49 µg/mL) | Inhibition in the K18PL fibrillization assay [1]: near full inhibition
Nc1scc2c(C(=O)O)nn(-c3ccccc3Cl)c(=O)c12 [Compound 35, 5-Amino-3-(2-chlorophenyl)-4-oxo-3,4-dihydrothieno[3,4-d]pyridazine-1-carboxylic acid] | > 200 µM | 
CC(C)NC(=O)c1nn(-c2ccc(Cl)cc2)c(=O)c2c1CSC2=O [Compound 72, 3-(4-Chlorophenyl)-N-isopropyl-4,5-dioxo-3,4,5,7-tetrahydrothieno[3,4-d]pyridazine-1-carboxamide] |  | Inhibition in the K18PL fibrillization assay [1]: near full inhibition; Brain penetration ([3]; 1 h after 5 mg/kg i.p.): not brain-penetrant
Nc1scc2c(C(=O)NC3CC3)nn(-c3ccccc3Cl)c(=O)c12 [Compound 45, 5-Amino-3-(2-chlorophenyl)-N-cyclopropyl-4-oxo-3,4-dihydrothieno[3,4-d]pyridazine-1-carboxamide] | 80 µM (≈ 28.9 µg/mL) | 
Cc1nn(-c2ccc(Cl)cc2)c(=O)c2c(N)scc12 [Compound 63, 7-Amino-2-(4-chlorophenyl)-4-methylthieno[3,4-d]pyridazin-1(2H)-one] | 80 µM (≈ 23.3 µg/mL) | 
Cc1nn(CC(F)(F)F)c(=O)c2c(N)scc12 [Compound 58, 7-Amino-4-methyl-2-(2,2,2-trifluoroethyl)thieno[3,4-d]pyridazin-1(2H)-one] | > 200 µM | 
CC(C)NC(=O)c1nn(-c2ccc(O)cc2)c(=O)c2c(N)scc12 [Compound 49, 5-Amino-3-(4-hydroxyphenyl)-N-isopropyl-4-oxo-3,4-dihydrothieno[3,4-d]pyridazine-1-carboxamide] | > 200 µM | 
Nc1scc2c(C(=O)O)nn(-c3ccc(C(F)(F)F)cc3)c(=O)c12 [Compound 38, 5-Amino-4-oxo-3-(4-(trifluoromethyl)phenyl)-3,4-dihydrothieno[3,4-d]pyridazine-1-carboxylic acid] | > 200 µM | 
Nc1scc2c(C(=O)NC3CC3)nn(-c3ccc(C(F)(F)F)cc3)c(=O)c12 [Compound 47, 5-Amino-N-cyclopropyl-4-oxo-3-(4-(trifluoromethyl)-phenyl)-3,4-dihydrothieno[3,4-d]pyridazine-1-carboxamide] | 80 µM (≈ 31.6 µg/mL) | 
Cc1nn(-c2ccccn2)c(=O)c2c(N)scc12 [Compound 60, 7-Amino-4-methyl-2-(pyridin-2-yl)thieno[3,4-d]pyridazin-1(2H)-one] | > 200 µM | 
CC(C)NC(=O)c1nn(-c2ccc(OC(F)(F)F)cc2)c(=O)c2c(N)scc12 [Compound 48, 5-Amino-N-isopropyl-4-oxo-3-(4-(trifluoromethoxy)-phenyl)-3,4-dihydrothieno[3,4-d]pyridazine-1-carboxamide] | 80 µM (≈ 33 µg/mL) | 
Nc1scc2c(C(=O)O)nn(-c3ccc(O)cc3)c(=O)c12 [Compound 40, 5-Amino-3-(4-hydroxyphenyl)-4-oxo-3,4-dihydrothieno[3,4-d]pyridazine-1-carboxylic acid] | > 200 µM | 
